Hits are enriched below; roughly 1.7% of the tested compounds scored in any of these assays.
SR-BI HDL uptake – blocks mouse SR-BI lipid uptake from DiI-HDL. actives 0.96% (n = 320,000). ldlA[mSR-BI] CHO cells, DiI-HDL uptake fluorescence, 3 h. inhibition, % at 12.5 µM. Q61009. AID 488896;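 active means mean replicate inhibition of at least 70% and a set share of replicates each scoring 70 or more; inconclusive means meets just one of the two criteria; inactive means fails both criteria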;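 further: 0% = median of neutral control wells and 100% = median of positive control wells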
Target sequence (Q61009 whole entry, looked up): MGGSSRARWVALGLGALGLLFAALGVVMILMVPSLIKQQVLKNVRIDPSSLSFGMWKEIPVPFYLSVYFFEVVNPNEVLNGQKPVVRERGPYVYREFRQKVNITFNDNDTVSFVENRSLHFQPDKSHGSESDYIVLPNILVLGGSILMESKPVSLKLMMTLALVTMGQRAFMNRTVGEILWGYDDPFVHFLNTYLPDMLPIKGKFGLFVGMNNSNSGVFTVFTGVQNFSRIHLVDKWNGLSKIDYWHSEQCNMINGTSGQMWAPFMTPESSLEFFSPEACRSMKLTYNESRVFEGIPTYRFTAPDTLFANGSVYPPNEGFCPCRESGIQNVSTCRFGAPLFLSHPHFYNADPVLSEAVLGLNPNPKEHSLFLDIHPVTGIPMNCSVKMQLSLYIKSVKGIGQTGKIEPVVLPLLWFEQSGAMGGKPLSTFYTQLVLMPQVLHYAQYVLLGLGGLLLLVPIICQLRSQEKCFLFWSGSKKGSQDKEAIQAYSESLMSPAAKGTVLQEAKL
Statin myotox sup – suppression of simvastatin myotoxicity; rescue of ATP level, % at 7.49 µM; C2C12 myotubes + simvastatin, ATP luminescence, 48 h; scaled: DMSO 0, geranylgeraniol control 100; actives 0.78% (n = 330,000);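 active means mean ATP rescue above about 67%, or every replicate alone reaching that limit, limit read from the data, passing the limit was not always enough; inconclusive means no clear call, values can overlap the other calls; inactive means mean under the limit and some replicate under it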;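 further: myotubes were challenged with 10 µM simvastatin during compound exposure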
SR-BI DiI-HDL act – SR-BI HDL lipid transfer activation | AID 504775 | CHO ldlA[mSR-BI] cells, DiI-HDL uptake fluorescence, 3 h; 100 = double the neutral-control signal | activation, % at 12.5 µM | actives 0.096% (n = 320,000);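 active means mean replicate activation of at least 60% and every replicate at or above 60%; inconclusive means mean or all-replicate condition met, but not both; inactive means mean below 60% and not all replicates reaching 60%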;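 further: 0% = median plate neutral-control signal and 100% = twice that signal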
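System: LDL receptor-deficient CHO ldlA cells overexpressing murine SR-BI | Timing: 3 h uptake period with compound, 37 °C | Medium: HEPES-buffered (25 mM, pH 7.4) F12 plus 0.5% BSA | Dosing: Single-point compound dose | Signal: Bottom-read fluorescence, 550/595 nm | Read-out: Retained DiI signal reflecting DiI-HDL uptake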
Vif inh – HIV Vif inhibition; inhibition, % at 7.49 µM; HEK293T cells, Vif self-association by quenched fluorescence, imaging, 24 h; actives 0.35% (n = 340,000); in the data active means inhibition above about 50%, passing the limit was not always enough; inconclusive means no clear call, values can overlap the other calls; inactive means below about 31%
An asterisk follows results filed as active; u = inconclusive; x = no result given.

SMILES	SR-BI HDL uptake	Statin myotox sup	SR-BI DiI-HDL act	Vif inh
C[C@H]1CN([C@@H](C)CO)C(=O)Cc2cc(NS(=O)(=O)c3ccc(F)cc3)ccc2O[C@@H]1CN(C)S(C)(=O)=O	x	26.5	x	x
O=C(C[C@H]1CC[C@H]2[C@@H](COC[C@H](O)CN2C(=O)Nc2cc(Cl)cc(Cl)c2)O1)N1CCCCC1	x	-10.9	x	x
O=C(Nc1ccc([N+](=O)[O-])cn1)c1cc(-c2cccc(Cl)c2)nc2ccccc12	77.1*	x	-77.1	2.0
CCn1c(CSc2nc(C)cc(C)n2)nnc1SCC(=O)Nc1nc(-c2ccccc2)cs1	67.2	117.2*	-67.2	-14.1
CCc1c(C)nc2cc(-c3cc(OC)cc(OC)c3)nn2c1N1CCCC1	39.6	-53.5	-39.6	-5.5
O=C(N[C@H]1CC[C@H](CCNS(=O)(=O)c2ccccc2Cl)O[C@H]1CO)c1ccccc1	x	3.2	x	x
Cc1ccc(S(=O)(=O)N(C(=O)c2ccncc2)c2ccc(OC(=O)c3ccncc3)c3ccccc23)cc1	-429.6	x	429.6*	x
COCCN=C1N[C@@H](c2ccc(Br)cc2)C(C(=O)OC)=C(C)N1Cc1ccccc1	-7.5	-27.9	7.5	-2.9
O=[N+]([O-])c1cccc(NC(=S)NCc2ccncc2)c1	21.2	x	-21.3	2.9
COc1ccc(-c2ccc(C#N)c(SCC(=O)NC3CC3)n2)cc1OC	14.6	x	-14.6	78.5*
COc1cc(NC(=O)c2ccccc2)ccc1NC(=O)c1cc2ccccc2o1	49.1	-157.7	-49.1	1.3
Oc1ccc(-c2csc(Nc3ccc4c(c3)OCO4)n2)c(O)c1	61.0	131.6*	-61.0	-2.8
O=C(c1cccc(-c2nnc(-c3ccccc3)o2)c1)N1CCCCC1	-10.1	120.8*	10.1	-3.9
COc1ccc(-c2cc(C(=O)Nc3sc4c(c3C#N)CCCC4)c3ccccc3n2)cc1OC	84.6*	-7.9	-84.6	-6.2
CCn1c(C)c(C)c2cc(C(=O)Nc3cccc(Cl)c3)ccc21	101.5*	x	-101.5	-3.9
Cc1ccc(NC2=Nc3ccccc3N3C2=Nc2c(c(C)nn2-c2ccccc2)C3c2ccc(O)c(O)c2)cc1 (configuration not stated)	119.3*	17.1	-119.3	x
COc1cc(NC(=O)c2ccc(Br)o2)ccc1NC(=O)c1ccccc1Cl	83.1*	-41.9	-83.1	-5.6
CNC(=O)C[C@H]1CC[C@H]2[C@@H](COc3ccc(NC(=O)Nc4cccc(C)c4)cc3C(=O)N2C)O1	x	12.0	x	x
C[C@@H]1CN([C@H](C)CO)C(=O)c2cc(NS(=O)(=O)c3cccs3)ccc2O[C@@H](C)CCCCO[C@@H]1CN(C)Cc1ccc(C(F)(F)F)cc1	x	91.7*	x	x
COc1ccc(/C=N/NC(=S)SC)cc1OC	2.2	x	-2.2	2.0
COc1cc(C(=O)Nc2ccc(NC(=O)c3ccco3)nc2)cc(OC)c1OC	72.4*	-11.1	-72.4	16.7
COc1ccc(Cc2nnc(Nc3ccccc3)s2)cc1Br	9.5	76.9*	-9.5	107.3*
CCOC(=O)Nc1nc(-c2ccccc2)c(C(=O)c2ccc(Cl)cc2)s1	82.8*	-51.1	-82.8	x
Cc1cccc(NC(=O)c2cc(-c3cc(C)cc(C)c3O)n[nH]2)c1	72.3*	-36.4	-72.3	-8.0
O=[N+]([O-])c1ccccc1CNc1ccc(F)c(Cl)c1	-14.2	x	14.2	-4.0
SMILES	SR-BI HDL uptake	Statin myotox sup	SR-BI DiI-HDL act	Vif inh
O=C(N/N=C/c1cccc([N+](=O)[O-])c1)c1ccc(COc2ccccc2-c2ccccc2)cc1	74.2*	x	-74.2	-5.7
COc1ccc(-c2cc(=O)c3c(O)c(OC)c(O)cc3o2)cc1	-0.1	-5.1	0.1	-4.6
Cc1nc2ccccn2c1-c1nnco1	x	71.7*	x	0.6
COc1ccc(NC(=O)N[C@H]2CC[C@H](CCNC(=O)c3ccccc3F)O[C@@H]2CO)cc1	x	-1.7	x	x
CCCn1c(C2CCCN2c2nc(-c3cccc(Br)c3)cs2)nc2cc(Cl)c(Cl)cc21 (configuration not stated)	10.3	117.4*	-10.3	8.6
COc1cnc(SCc2c(Cl)cccc2Cl)nc1Cl	-1.9	88.2*	1.9	-2.4
COc1ccc(OC)c(/C(O)=C/C(=O)C(=O)Nc2cc(C)cc(C)c2)c1	8.4	x	-8.4	5.8
O=C(c1ccco1)N1CCN(C(=O)C2Cc3ccccc3CN2S(=O)(=O)c2ccc(F)cc2)CC1 (configuration not stated)	x	-3.2	x	4.5
Fc1ccc(Nc2nc(-c3ccncc3)nc3ccccc23)cc1	77.9*	x	-77.9	8.3
O=C1c2cccc3c(N4CCCCC4)ccc(c23)C(=O)N1c1ccccc1O	19.6	x	-19.6	-1.2
c1cncc(Oc2cccc(Oc3cccnc3)c2)c1	3.5	107.7*	-3.5	-8.3
C[C@@H]1CCCCO[C@H](CN(C)S(=O)(=O)c2ccc(F)cc2)[C@H](C)CN([C@@H](C)CO)C(=O)c2cc(NC(=O)Cc3ccccc3)ccc2O1	x	152.3*	x	x
CNC[C@@H]1Oc2cc(C#Cc3cccnc3)ccc2S(=O)(=O)N([C@@H](C)CO)C[C@H]1C	x	6.3	x	x
C[C@@H]1CN([C@H](C)CO)S(=O)(=O)c2ccc(-c3cncnc3)cc2O[C@@H]1CN(C)C	x	16.2	x	x
C[C@H](CO)N1C[C@H](C)[C@H](CN(C)S(=O)(=O)c2ccccc2)Oc2ccc(NC(=O)C3CC3)cc2CC1=O	x	-6.6	x	x
CNC1CCc2cc(OC)c(OC)c(OC)c2-c2ccc(SC)c(=O)cc21 (configuration not stated)	-13.7	x	13.7	102.9*
CC/C(=N\NC(=O)c1ccc(CN(C)S(=O)(=O)c2ccc(C)cc2)cc1)c1ccc(OC(F)F)cc1	79.8*	x	-79.8	-8.9
C[C@@H]1CN([C@@H](C)CO)C(=O)Cc2cc(NC(=O)Nc3cccc4ccccc34)ccc2O[C@@H]1CN(C)Cc1ccccc1	x	0.1	x	x
N#CCCN1CCCc2cc(N=Nc3ccc(C(F)(F)F)cc3)ccc21	98.1*	-35.7	-98.1	x
COc1ccc(NC(=O)N(C)C[C@@H]2Oc3ccc(NC(=O)Nc4ccc5c(c4)OCO5)cc3C(=O)N([C@@H](C)CO)C[C@@H]2C)cc1	x	-1.8	x	x
COc1ccccc1CCNC(=O)c1cccc(NC(=O)CC2SC(N3CCCCC3)=NC2=O)c1 (configuration not stated)	80.5*	0.3	-80.5	-24.7
CCc1nnc2sc(-c3ccc(NC(=O)CSc4ccc(Cl)cc4)cc3)nn12	77.1*	3.7	x	10.8
COc1ccc(CNC(=O)C[C@@H]2C[C@@H]3c4cc(NC(=O)CN(C)C)ccc4O[C@@H]3[C@H](CO)O2)cc1	x	-1.3	x	x
[O-][n+]1onc2c1CCc1nnccc1-2	-22.3	84.2*	22.3	x
C[C@@H]1CN([C@@H](C)CO)C(=O)Cc2cc(NC(=O)Nc3ccc(C(F)(F)F)cc3)ccc2O[C@H]1CN(C)S(C)(=O)=O	x	-12.7	x	x
COc1ccc(C(=O)c2cc([N+](=O)[O-])ccc2N2CCCC2)cc1	70.4*	x	-70.4	-0.3
O=C(CC1SC2=NCCN2C1=O)Nc1ccc(Br)cc1 (configuration not stated)	-11.1	-16.5	11.1	53.3*
CCCCCC(=O)NC(=S)Nc1ccc(Br)cc1C	-69.6	x	69.6*	15.1

Screens (PubChem)
